# The source made the active and inactive calls. The calls are words filed in the database; no cut-off is given here.
# Legend:
# [1] = target: T1, Retinoic acid receptor beta (Homo sapiens) (UniProt P10826); experiment: Agonist activity at RARbeta2 expressed in mouse NIH3T3 cells by R-SAT assay relative to Am-580; assay type: functional, cell-based
# T1 sequence (whole entry): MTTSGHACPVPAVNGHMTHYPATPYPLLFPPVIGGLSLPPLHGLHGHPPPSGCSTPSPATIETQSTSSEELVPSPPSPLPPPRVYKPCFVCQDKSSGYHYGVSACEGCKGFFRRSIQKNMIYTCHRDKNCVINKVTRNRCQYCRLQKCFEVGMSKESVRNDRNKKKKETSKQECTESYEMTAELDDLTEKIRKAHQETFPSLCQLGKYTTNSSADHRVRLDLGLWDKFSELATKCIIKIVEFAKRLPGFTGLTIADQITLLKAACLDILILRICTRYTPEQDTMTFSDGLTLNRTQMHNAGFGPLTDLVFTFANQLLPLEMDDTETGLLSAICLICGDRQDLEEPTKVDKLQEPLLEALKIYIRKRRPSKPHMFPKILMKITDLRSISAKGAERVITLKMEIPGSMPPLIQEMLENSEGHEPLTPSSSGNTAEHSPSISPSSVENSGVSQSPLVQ
# Outline: (§1)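 High-throughput cell-proliferation functional assay (R-SAT). Efficacy is expressed relative to reference agonist AM-580, which is set to 100%. pEC50 and efficacy are means of at least three experiments ± SD. […] Where marked, efficacy is the maximum at concentrations <10 µM.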
# [2] = target: T2, Retinoic acid receptor beta (Homo sapiens, UniProt P10826); experiment: Activity at RARbeta1 expressed in mouse NIH3T3 cells by R-SAT assay; assay type: cell-based
# T2 sequence (P10826 whole entry): T1 sequence (whole entry)
# [3] = Metabolic stability in rat liver microsomes assessed as intrinsic clearance; assay type: ADME, Microsome
# Outline: (§2)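 Liver microsomes, rat or human, as stated per line. Read-out is intrinsic clearance in µL/(min·mg) protein. Hepatic extraction was calculated without correcting for the unbound fraction of drug in plasma.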
# [4] = target: T1, Retinoic acid receptor beta (Homo sapiens); experiment: Activity at RARbeta1 expressed in mouse NIH3T3 cells by R-SAT assay relative to Am-580; assay type: cell-based; outline: as §1
# [5] = target: T3, Retinoic acid receptor gamma (Homo sapiens) (UniProt P13631); experiment: Activity at RARgamma expressed in mouse NIH3T3 cells by R-SAT assay relative to Am-580; assay type: cell-based; outline: as §1
# T3 sequence (whole entry): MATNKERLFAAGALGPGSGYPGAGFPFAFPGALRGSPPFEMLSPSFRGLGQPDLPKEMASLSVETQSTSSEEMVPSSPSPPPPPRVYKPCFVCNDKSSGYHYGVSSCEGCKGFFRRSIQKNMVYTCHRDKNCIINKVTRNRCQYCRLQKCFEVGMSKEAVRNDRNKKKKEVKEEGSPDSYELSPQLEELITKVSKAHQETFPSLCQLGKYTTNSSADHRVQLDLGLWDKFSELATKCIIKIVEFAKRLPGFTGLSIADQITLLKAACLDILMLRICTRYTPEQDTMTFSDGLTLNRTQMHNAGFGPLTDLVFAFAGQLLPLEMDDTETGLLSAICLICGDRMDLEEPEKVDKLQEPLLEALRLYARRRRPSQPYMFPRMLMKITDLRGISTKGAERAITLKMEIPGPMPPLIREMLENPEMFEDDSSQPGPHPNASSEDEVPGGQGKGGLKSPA
# [6] = Clearance in rat; assay type: ADME, organism-based; details: in vivo
# [7] = target: T4, Retinoic acid receptor alpha (Homo sapiens, UniProt P10276); experiment: Activity at RARalpha expressed in mouse NIH3T3 cells by R-SAT assay; assay type: cell-based; details: for pEC50: nih3t3
# T4 sequence (P10276 whole entry): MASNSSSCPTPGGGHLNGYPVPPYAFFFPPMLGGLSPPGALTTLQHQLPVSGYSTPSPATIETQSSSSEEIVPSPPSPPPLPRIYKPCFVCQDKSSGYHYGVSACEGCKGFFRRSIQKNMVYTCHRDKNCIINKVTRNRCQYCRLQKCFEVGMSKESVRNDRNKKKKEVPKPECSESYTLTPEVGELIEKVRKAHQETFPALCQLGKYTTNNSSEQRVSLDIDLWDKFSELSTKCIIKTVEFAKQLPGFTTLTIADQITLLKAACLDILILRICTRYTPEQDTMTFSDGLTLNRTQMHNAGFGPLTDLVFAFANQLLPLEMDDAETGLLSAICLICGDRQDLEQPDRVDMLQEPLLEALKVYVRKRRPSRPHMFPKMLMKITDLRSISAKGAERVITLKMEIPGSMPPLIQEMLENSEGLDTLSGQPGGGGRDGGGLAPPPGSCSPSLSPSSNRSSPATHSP
# [8] = target: T5, Retinoic acid receptor gamma (Homo sapiens, UniProt P13631); experiment: Activity at RARgamma expressed in mouse NIH3T3 cells by R-SAT assay; assay type: cell-based; details: for pEC50: nih3t3
# T5 sequence (P13631 whole entry): T3 sequence (whole entry)
# [9] = Metabolic stability in human liver microsomes assessed as intrinsic clearance; assay type: ADME, Microsome; outline: as §2
# [10] = target: T2, Retinoic acid receptor beta; experiment: Agonist activity at RARbeta2 expressed in mouse NIH3T3 cells by R-SAT assay; assay type: functional, cell-based; details: for pEC50: nih3t3
# [11] = target: T1, Retinoic acid receptor beta (Homo sapiens); experiment: Activity at RARbeta1 expressed in mouse NIH3T3 cells at <10 uM by R-SAT assay relative to Am-580; assay type: cell-based; outline: as §1
# [12] = target: T3, Retinoic acid receptor gamma (Homo sapiens); experiment: Activity at RARgamma expressed in mouse NIH3T3 cells at <10 uM by R-SAT assay relative to Am-580; assay type: cell-based; outline: as §1
# [13] = target: T6, Retinoic acid receptor alpha (Homo sapiens) (UniProt P10276); experiment: Activity at RARalpha expressed in mouse NIH3T3 cells at <10 uM by R-SAT assay relative to Am-580; assay type: cell-based; outline: as §1
# T6 sequence (whole entry): T4 sequence (P10276 whole entry)
# [14] = Aqueous solubility in phosphate buffer at pH 7.4; assay type: physicochemical
# [15] = target: T1, Retinoic acid receptor beta (Homo sapiens); experiment: Activation of RARbeta2 expressed in HEK293 cells after 48 hrs by RARE-luciferase reporter gene assay; assay type: cell-based
# MCF7 [16] = experiment: Inhibition of human MCF7 cell proliferation assessed as inhibition of DNA synthesis by [3H]thymidine incorporation assay; assay type: functional, cell-based
# [17] = Distribution coefficient, log D of the compound; assay type: physicochemical; details: octanol/water
# Outline: (§3)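 Lipophilicity descriptors, cLogD at pH 7.4 and cLogP, are mostly calculated. Values in parentheses are experimentally determined.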
# NIH3T3 [18] = experiment: Selectivity for RARbeta2 expressed in mouse NIH3T3 cells over RARbeta1 expressed in mouse NIH3T3 cells; assay type: cell-based
# MCF7 [19] = experiment: Inhibition of human MCF7 cell proliferation; assay type: functional, cell-based
# NIH3T3 [20] = experiment: Selectivity for RARbeta2 expressed in mouse NIH3T3 cells over RARgamma expressed in mouse NIH3T3 cells; assay type: cell-based
# NIH3T3 [21] = experiment: Selectivity for RARbeta2 expressed in mouse NIH3T3 cells over RARalpha expressed in mouse NIH3T3 cells; assay type: cell-based
# [22] = Lipophilicity, Log P of the compound; assay type: physicochemical; details: octanol/water; outline: as §3
# NTERA2 = experiment: Induction of neurite outgrowth in human NTERA2 cells; assay type: functional, cell-based
smiles,measurement,setting,value
CCCCOCCOc1nc(-c2ccc(C(=O)O)c(F)c2)sc1C,Efficacy,[1],106%
same,EC50,[2],0.398 µM
same,microsomal CLint,[3],10 µL/min/mg
same,Efficacy,[4],52%
same,Efficacy,[5],48%
same,clearance,[6],41 mL/min/kg
same,EC50,[7],0.631 µM
same,EC50,[8],0.501 µM
same,microsomal CLint,[9],36 µL/min/mg
CCCCCCCc1ccc(-c2ccc(C(=O)O)s2)cc1,Activity,[1],inactive
same,pEC50,[10],> 5
CCCCCCCc1cnc(-c2ccc(C(=O)O)cc2)nc1,Efficacy,[1],93%
same,EC50,[10],1 µM
CCOCCOc1nc(-c2ccc(C(=O)O)cc2)sc1C,Efficacy,[1],78%
same,EC50,[10],0.0631 µM
CC(C)CCCCOc1ccc(-c2ccc(C(=O)O)cc2)cc1,Efficacy,[1],75%
same,Efficacy,[11],28%
same,Efficacy,[12],31%
same,pEC50,[7],> 5
CCCCOCCOc1ccc(-c2ccc(C(=O)O)cc2)cc1,Efficacy,[1],78%
same,Activity,[4],inactive
same,Activity,[5],inactive
same,pEC50,[7],> 5
same,EC50,[10],0.0631 µM
same,pEC50,[8],> 5
CCCCCCNC(=O)COc1nc(-c2ccc(C(=O)O)cc2)sc1C,Efficacy,[1],85%
same,Efficacy,[11],42%
same,Efficacy,[5],63%
same,Efficacy,[13],35%
same,EC50,[10],0.0398 µM
same,EC50,[8],0.631 µM
CCCCCCCc1ccc(-c2ccc(C(=O)O)c(F)c2)cc1,Efficacy,[1],50%
same,EC50,[10],0.126 µM
CCCCCCNC(=O)COc1ccc(-c2ccc(C(=O)O)cc2)cc1,Activity,[1],inactive
same,pEC50,[10],> 5
CCCCCCCc1ccc(-c2ccc(C(=O)O)cc2C)cc1,Activity,[1],inactive
same,pEC50,[10],> 5
CCCCCCCCc1ccc(-c2ccc(C(=O)O)s2)cc1,Activity,[1],inactive
same,pEC50,[10],> 5
CCCCCCCCOc1ccc(-c2ccc(C(=O)O)cc2)cc1,Efficacy,[1],70%
same,EC50,[2],1 µM
same,Efficacy,[4],49%
same,EC50,[10],0.1 µM
CCCOCCOc1nc(-c2ccc(C(=O)O)cc2)sc1C,Efficacy,[1],100%
same,EC50,[10],0.126 µM
CCCCOCCOc1cc(C)c(-c2ccc(C(=O)O)cc2)cc1C,Efficacy,[1],41%
same,EC50,[10],0.251 µM
CCCCCCCc1ccc(-c2ccc(C(=O)O)cc2)cc1,Efficacy,[4],230%
CCCCCCCOc1nc(-c2ccc(C(=O)O)cc2)sc1C,Activity,[1],inactive
same,pEC50,[10],> 5
CC1(C)CCC(C)(C)c2cc(C(=O)Nc3ccc(C(=O)O)cc3)ccc21,Efficacy,[5],99%
CCCCCCCCc1ccc(-c2ccc(C(=O)O)c(F)c2)cc1,Efficacy,[1],114%
same,EC50,[2],0.398 µM
same,Efficacy,[4],54%
same,Efficacy,[5],84%
same,EC50,[7],2 µM
same,EC50,[10],0.0398 µM
same,EC50,[8],0.158 µM
CCCCCCCCc1ccc(-c2ccc(C(=O)O)cc2C)cc1,Efficacy,[1],37%
same,EC50,[10],0.1 µM
CCCCOCCOc1ccc(-c2ccc(C(=O)O)c(F)c2)cc1,Efficacy,[1],108%
same,Efficacy,[11],36%
same,Efficacy,[12],37%
same,EC50,[7],1.58 µM
same,solubility,[14],20 µg/mL
same,EC50,[10],0.02 µM
same,microsomal CLint,[9],8 µL/min/mg
CCCCCCOc1ccc(-c2ccc(C(=O)O)cc2)cc1,Efficacy,[1],72%
same,Activity,[4],inactive
same,EC50,[10],0.0316 µM
CCCCOCCOc1nc(-c2ccc(C(=O)O)cc2)sc1C,Efficacy,[1],99%
same,EC50,[2],1.26 µM
same,Efficacy,[4],45%
same,Efficacy,[12],54%
same,EC50,[10],0.0794 µM
CCCCCCCCc1ccc(-c2ccc(C(=O)O)cc2)cc1,Activity,[15],Active
same,Activity,MCF7 [16],Active
same,EC50,[2],2 µM
same,microsomal CLint,[3],5 µL/min/mg
same,Efficacy,[4],29%
same,logD,[17],4.5
same,fold change (FC),NIH3T3 [18],100
same,Activity,MCF7 [19],Dose-dependent effect
same,fold change (FC),NIH3T3 [20],100
same,fold change (FC),NIH3T3 [21],100
same,Efficacy,[12],31%
same,EC50,[7],2.51 µM
same,logP,[22],7.9
same,solubility,[14],< 1 µg/mL
same,Activity,NTERA2,Active
same,microsomal CLint,[9],5 µL/min/mg
CCCCCCCOc1ccc(-c2ccc(C(=O)O)cc2)cc1,Efficacy,[1],62%
same,Activity,[4],inactive
same,Activity,[5],inactive
same,pEC50,[7],> 5
same,EC50,[10],0.0631 µM
same,pEC50,[8],> 5
CCCCCCCCc1ccc(-c2ccc(C(=O)O)c(C)c2)cc1,Efficacy,[1],84%
same,EC50,[10],0.631 µM
CCCCCCCCc1ccc(-c2ccc(C(=O)O)cc2F)cc1,Efficacy,[1],85%
same,EC50,[10],0.1 µM
